Measurements taken from ChEMBL document CHEMBL1134768, “Identification of a putative binding site for [2',5'-bis-O-(tert-butyldimethylsilyl)-beta-D-ribofuranosyl]-3'-spiro-5''-(4''-amino-1'',2''-oxathiole-2'',2''-dioxide)thymine (TSAO) derivatives at the p51-p66 interface of HIV-1 reverse transcriptase” (J Med Chem, 2001).
pEC50, pIC50: −log10 of the molar value.

Experiments:
CCRF-CEM [1] = experiment: Inhibitory activity against HIV-2 in CEM cell culture.; type: functional, cell-based; settings: Homo sapiens
MT4 [2] = experiment: Inhibitory activity against HIV-2 in MT-4 cell culture.; type: functional, cell-based; settings: Homo sapiens
CCRF-CEM [3] = experiment: Inhibitory activity against HIV-1 in CEM cell culture.; type: functional, cell-based; settings: Homo sapiens
Procedure, shortened: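 CEM cells at about 200000-300000 cells/mL infected with HIV-1 (IIIB), then added to serial dilutions of compound. After 4 days at 37 °C, syncytium formation was scored by microscopy.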

MT4 [4] = experiment: Inhibitory activity against HIV-1 in MT-4 cell culture.; type: functional, cell-based; settings: Homo sapiens
Procedure, shortened: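 MT-4 cells at about 200000-300000 cells/mL infected with HIV-1 (IIIB) and incubated with serial compound dilutions for 5 days at 37 °C. Viable cells were counted by trypan blue exclusion.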

[5] = target: Human immunodeficiency virus type 1 reverse transcriptase (Human immunodeficiency virus 1, UniProt Q72547); experiment: Inhibitory activity against wild-type HIV-1 reverse transcriptase
[6] = target: Human immunodeficiency virus type 1 reverse transcriptase (Human immunodeficiency virus 1, UniProt Q72547, R172A); experiment: Inhibitory activity against R172A mutant reverse transcriptase
[7] = target: Human immunodeficiency virus type 1 reverse transcriptase (Human immunodeficiency virus 1, UniProt Q72547, E138K); experiment: Inhibitory activity against E138K mutant reverse transcriptase

| Compound | pEC50 (CCRF-CEM [1]) | pEC50 (CCRF-CEM [3]) | pEC50 (MT4 [2]) | pEC50 (MT4 [4]) | pIC50 [5] | pIC50 [6] | pIC50 [7] |
| --- | --- | --- | --- | --- | --- | --- | --- |
| Cc1cn([C@@H]2O[C@H](CO[Si](C)(C)C(C)(C)C)C3(OS(=O)(=O)C=C3N)[C@H]2O[Si](C)(C)C(C)(C)C)c(=O)[nH]c1=O (stereo partly drawn) | < 4.70 |  | < 4.70 |  | 5.21 | 6.20 | < 3.07 |
| Cc1cn([C@@H]2O[C@H](CO[Si](C)(C)C(C)(C)C)[C@@]3(OS(=O)(=O)C=C3N)[C@H]2O[Si](C)(C)C(C)(C)C)c(=O)n(C)c1=O | < 3.70 | 7.22 | < 3.70 | 7.30 |  |  |  |
| CC(C)=CCOc1cc(NC(=S)c2ccoc2C)ccc1Cl [UC 781] |  |  |  |  | 7.62 | 7.68 | 6.65 |
| Cc1cn([C@@H]2O[C@H](CO[Si](C)(C)C(C)(C)C)[C@@]3(OS(=O)(=O)C=C3N)[C@H]2O[Si](C)(C)C(C)(C)C)c(=O)[nH]c1=S | < 5.70 | 6.77 | < 5.00 | 6.77 |  |  |  |

More lines, main results first:

| pEC50 (CCRF-CEM [1]) | pEC50 (CCRF-CEM [3]) | Compound | pEC50 (MT4 [2]) | pEC50 (MT4 [4]) | pIC50 [5] | pIC50 [6] | pIC50 [7] |
| --- | --- | --- | --- | --- | --- | --- | --- |
| < 5.70 | 7.00 | CC1=CN([C@@H]2O[C@H](CO[Si](C)(C)C(C)(C)C)[C@@]3(OS(=O)(=O)C=C3N)[C@H]2O[Si](C)(C)C(C)(C)C)C(=O)NC1 | < 5.00 | 6.70 |  |  |  |
| < 5.70 | 8.00 | Cc1cn([C@@H]2O[C@H](CO[Si](C)(C)C(C)(C)C)[C@@]3(OS(=O)(=O)C=C3N)[C@H]2O[Si](C)(C)C(C)(C)C)c(=O)n(CCCO)c1=O | < 5.70 | 7.52 |  |  |  |
| < 5.00 | 6.92 | CC1=CNC(=O)N([C@@H]2O[C@H](CO[Si](C)(C)C(C)(C)C)[C@@]3(OS(=O)(=O)C=C3N)[C@H]2O[Si](C)(C)C(C)(C)C)C1 | < 5.00 | 6.64 |  |  |  |
